Reference: ChEMBL document CHEMBL4622976, “Development of pH/Glutathione-Responsive Theranostic Agents Activated by Glutathione S-Transferase π for Human Colon Cancer” (J Med Chem, 2020)
pIC50: −log10 of the molar value. Activity calls are given as the source filed them. The rule behind the calls is not given here.

Columns and labels:
[1] = Drug metabolism assessed as GSTpi (unknown origin) mediated compound fluorescence activation at 1 uM in presence of 1 mM Mg2+ by HPLC analysis; format: ADME; settings: human
Method in brief: (§1)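 Selectivity test: compound (1 µM) with catalytic GSTπ and each analyte in water with 1% (v/v) DMSO at pH 4.0, 37 °C for 0.5 h. Analytes were cations at 1 mM; amino acids, vitamin C, Na2S and GSH at 100 µM. Readout was fluorescence emission spectra (excitation 440 nm, recorded 450–650 nm).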

[2] = Drug metabolism assessed as GSTpi (unknown origin) mediated compound fluorescence activation at 1 uM in presence of 50 uM H2O2 by HPLC analysis; format: ADME; settings: human
[3] = Drug metabolism assessed as GSTpi (unknown origin) mediated compound fluorescence activation at 1 uM in presence of 100 uM arginine by HPLC analysis; format: ADME; settings: human; method in brief: as §1
[4] = Drug metabolism assessed as GSTpi (unknown origin) mediated compound fluorescence activation at 1 uM in presence of 100 uM cysteine by HPLC analysis; format: ADME; settings: human; method in brief: as §1
[5] = Toxicity in ICR mouse assessed as induction of animal survival rate at 240 mg/kg, ip measured after 14 days; format: organism-based; settings: in vivo
Method in brief: (§2)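 Female ICR mice, randomised, n = 10 per group. Single intraperitoneal dose of 240.0, 300.0, 375.0, 468.8 or 585.9 mg/kg, or vehicle. Deaths recorded at 1 h, 4 h, days 1–4 and days 5–14. Body weight, drinking, eating and activity observed over 14 days. Survival percentage taken on day 14; LD50 derived from the dose–mortality data.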

[6] = Toxicity in ip dosed ICR mouse for 14 days; format: organism-based; settings: in vivo; method in brief: as §2
[7] = Drug metabolism assessed as GSTpi (unknown origin) mediated compound fluorescence activation at 1 uM in presence of 1 mM Zn2+ by HPLC analysis; format: ADME; settings: human; method in brief: as §1
[8] = Toxicity in ICR mouse assessed as induction of abnormality in eating behavior at 240 mg/kg, ip for 14 days; format: organism-based; settings: in vivo, 336 h
Method in brief: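 Female ICR mice (n = 10 per group) given a single intraperitoneal dose at 240.0, 300.0, 375.0, 468.8 or 585.9 mg/kg, or vehicle. Deaths recorded at 1 h, 4 h and daily through day 14. Body weight, drinking, eating and activity observed for abnormality; LD50 derived from mortality.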

[9] = Drug metabolism assessed as GSTpi (unknown origin) mediated compound fluorescence activation at 1 uM in presence of 100 uM vitamin C by HPLC analysis; format: ADME; settings: human; method in brief: as §1
HT-29 [10] = test: Induction of autophagy in human HT-29 cells assessed as increase in LC3-II protein level incubated for 72 hrs by Western blot analysis; format: functional, cell-based
Method in brief: (§3)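 HT29 cells (1.5×10^5/mL) exposed to compound or vehicle for 72 h, then lysed. Lysates (0.05 mg/lane) run on 12% SDS-PAGE, transferred to nitrocellulose, blocked with 5% non-fat milk and probed for LC3, p62, beclin-1 and β-actin. Bands quantified relative to β-actin, with LC3-II/LC3-I ratio also calculated; means ± SD from three independent assays.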

HT-29 [11] = test: Antitumor activity against human HT-29 cells xenografted in nude BALB/c mouse assessed as reduction in tumor weight at 40 mg/kg, ip dosed every day for 21 days relative to control; format: functional; set-up: scale not given: the % may be the effect or the level left
HT-29 [12] = test: Antitumor activity against human HT-29 cells xenografted in nude BALB/c mouse assessed as reduction in tumor volume at 20 mg/kg, ip dosed every day for 21 days; format: functional, organism-based
HT-29 [13] = test: Induction of apoptosis in human HT-29 cells assessed as increase in cleaved caspase-3 protein level incubated for 72 hrs by Western blot analysis; format: functional, cell-based
Method in brief: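 HT29 cells (1.5×10^5/mL) were treated for 72 h and lysed. Lysate (0.05 mg/lane) was run on 12% SDS-PAGE and transferred to nitrocellulose. After blocking in 5% non-fat milk, blots were probed for Bax, Bcl-2, cleaved caspase-3, cleaved PARP, LC3, p62 and beclin-1. Levels were normalised to β-actin, and means ± SD taken from three independent assays.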

[14] = Toxicity in ICR mouse assessed as induction of animal death at 240 to 585.9 mg/kg, ip measured after 4 hrs; format: organism-based; settings: in vivo; method in brief: as §2
[15] = Drug uptake in human HT-29 cells at 1 uM measured within 10 mins by confocal fluorescence microscopy; format: ADME, cell-based; settings: ht-29, 10 min
Method in brief: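 Cells were seeded at 2×10^5 in glass-bottom dishes and allowed to attach. Medium was then replaced with DMEM containing 1 µM compound. Confocal images were taken every minute for 60 min with a 40× water objective, 405 nm laser and 480–530 nm filter. Intracellular fluorescence intensity was quantified.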

HT-29 [16] = test: Induction of autophagy in human HT-29 cells assessed as reduction in p62 protein level incubated for 72 hrs by Western blot analysis; format: functional, cell-based; method in brief: as §3
[17] = Toxicity in ICR mouse assessed as induction of animal death at 240 to 375 mg/kg, ip measured after 1 day; format: organism-based; settings: in vivo, 24 h; method in brief: as §2
[18] = Drug metabolism assessed as GSTpi (unknown origin) mediated compound fluorescence activation at 1 uM in presence of 1 mM Al3+ by HPLC analysis; format: ADME; settings: human; method in brief: as §1
[19] = Toxicity in ICR mouse assessed as induction of animal survival rate at 468.8 mg/kg, ip measured after 14 days; format: organism-based; settings: in vivo; method in brief: as §2
[20] = Toxicity in ICR mouse assessed as induction of animal death at 240 to 300 mg/kg, ip measured after 4 days; format: organism-based; settings: in vivo, 96 h; method in brief: as §2
[21] = Drug metabolism assessed as GSTpi (unknown origin) mediated 1-(3,4,5-trimethoxyphenyl)-9H-pyrido[3,4-b]indol-3-amine formation at 40 uM in presence of 0.8 mM GSH by HPLC analysis; format: ADME; settings: human
Method in brief: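 HPLC measurement of amine release after incubating compound (40 µM) with GSH (0.8 mM) and GSTπ or GSTα at 0.03 µg/ml.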

HT-29 [22] = test: Antiproliferative activity against human HT-29 cells by MTT assay; format: functional, cell-based
Method in brief: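 MTT assay. Cells were grown in DMEM/RPMI 1640 with 10% FBS, penicillin and streptomycin at 37 °C under 5% CO2. After a PBS wash, cells got 0.5 mg/mL MTT for 3 h at 37 °C. Formazan was dissolved in DMSO and absorbance read at 570 nm. Inhibition was expressed as a percentage and IC50 calculated. Means ± SD come from three separate experiments.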

[23] = Drug localization in colon of intra-operative mouse xenografted with human HT-29/Luc cells at 40 mg/kg, iv measured after 2 hrs post dose by fluorescence imaging assay; format: ADME, organism-based; settings: in vivo
Method in brief: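 Orthotopic model: 1×10^6 HT29/Luc cells were injected into the upper colon of anaesthetised nude mice (5–6 weeks old). Tumours were confirmed by bioluminescence after two weeks. Dosing was 40 mg/kg iv, with whole-body bioluminescence and fluorescence imaging at 2 h under pentobarbital anaesthesia. Organs were then excised and imaged ex vivo (ex/em 430/490 nm).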

[24] = Drug metabolism assessed as GSTpi (unknown origin) mediated compound fluorescence activation at 1 uM in presence of 100 uM serine by HPLC analysis; format: ADME; settings: human; method in brief: as §1
[25] = Drug metabolism assessed as GSTpi (unknown origin) mediated compound fluorescence activation at 1 uM in presence of 100 uM histidine by HPLC analysis; format: ADME; settings: human; method in brief: as §1

COc1cc(-c2nc(NC(=O)OCC3=CCCCC3=O)cc3c2[nH]c2ccccc23)cc(OC)c1OC
Drug metabolism [1]: Metabolite_Notdetected
Drug metabolism [2]: Metabolite_Notdetected
Drug metabolism [3]: Metabolite_Notdetected
Drug metabolism [4]: Metabolite_Notdetected
survival at 336 h [5]: 100%
LD50 at 336 h [6]: 475 mg/kg
Drug metabolism [7]: Metabolite_Notdetected
Activity [8]: Non-Toxic
Drug metabolism [9]: Metabolite_Notdetected
Activity (HT-29 [10]): Dose-dependent effect
Activity (HT-29 [11]): 67.7%
Activity (HT-29 [12]): Active
Activity (HT-29 [13]): Dose-dependent effect
Activity [14]: Non-Toxic
Drug uptake [15]: Active
Activity (HT-29 [16]): Dose-dependent effect
Activity [17]: Non-Toxic
Drug metabolism [18]: Metabolite_Notdetected
survival at 336 h [19]: 40%
Activity [20]: Non-Toxic
Drug metabolism [21]: Metabolite_Detected
pIC50 (HT-29 [22]): 6.04
Drug uptake [23]: Active
Drug metabolism [24]: Metabolite_Notdetected
Drug metabolism [25]: Metabolite_Notdetected
